Experiment [1] addresses Leucine-rich repeat serine/threonine-protein kinase 2 (Homo sapiens, UniProt Q5S007, G2019S). Kind of experiment: Inhibition of recombinant human GST-tagged LRRK2 G2019S mutant catalytic domain (970 to 2527 residues) expressed in baculovirus expression system by radiometric assay.
Experiment [2] concerns the target Calcium/calmodulin-dependent protein kinase kinase 2 (Homo sapiens) (UniProt Q96RR4). Kind of experiment: Inhibition of CAMKKb (unknown origin) at 10 uM relative to control. The gist of the method:
(§1)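 Single-point screen of each compound against a panel of 59 protein kinases, at 1 or 10 μM. The panel data are also summarised as a rescaled geometric mean selectivity score.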

The target in experiment [3] is MAP kinase-interacting serine/threonine-protein kinase 1 (Homo sapiens) (UniProt Q9BUB5). Kind of experiment: Inhibition of MNK1 (unknown origin) at 10 uM relative to control. The essentials:
(§2)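 Single-concentration screen of each compound against a 59-protein-kinase panel, run at 10 µM or 1 µM. Activity relative to control is shown as a heat map across the panel.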

Experiment [4] deals with MAP/microtubule affinity-regulating kinase 3 (Homo sapiens) (UniProt P27448). The experiment can be described thus: Inhibition of MARK3 (unknown origin) at 10 uM relative to control. The gist of the method: as §2
Experiment [5] addresses Serine/threonine-protein kinase PLK1 (Homo sapiens) (UniProt P53350). Kind of experiment: Inhibition of PLK1 (unknown origin) at 10 uM relative to control. The essentials: as §2
Experiment [6] has as its target Ribosomal protein S6 kinase alpha-1 (Homo sapiens) (UniProt Q15418). The experiment can be described thus: Inhibition of RSK1 (unknown origin) at 10 uM relative to control. The essentials: as §2
For experiment [7], the target named is Dual specificity mitogen-activated protein kinase kinase 1 (Homo sapiens) (UniProt Q02750). The experiment can be described thus: Inhibition of MKK1 (unknown origin) at 10 uM relative to control. The gist of the method:
as §2

Experiment [8] concerns the target Serine/threonine-protein kinase Nek6 (Homo sapiens) (UniProt Q9HC98). Kind of experiment: Inhibition of NEK6 (unknown origin) at 10 uM relative to control. The essentials:
as §2

The target in experiment [9] is Ribosomal protein S6 kinase beta-1 (Homo sapiens) (UniProt P23443). Kind of experiment: Inhibition of S6K1 (unknown origin) at 10 uM relative to control. The essentials:
(§3)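 Single-concentration screen across a panel of 59 protein kinases, with each compound tested at one fixed concentration. The read-out is residual kinase activity relative to control. Panel results are also condensed into a rescaled geometric mean (RGM) selectivity score.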

Experiment [10] concerns the target SRSF protein kinase 1 (Homo sapiens) (UniProt Q96SB4). The experiment can be described thus: Inhibition of SRPK1 (unknown origin) at 10 uM relative to control. The gist of the method:
as §3

Experiment [11] addresses Fibroblast growth factor receptor 1 (Homo sapiens) (UniProt P11362). The experiment can be described thus: Inhibition of FGFR1 (unknown origin) at 10 uM relative to control. The essentials: as §1
The target of experiment [12] is T1, Serine/threonine-protein kinase Sgk1 (Homo sapiens) (UniProt O00141).
T1 sequence (whole entry): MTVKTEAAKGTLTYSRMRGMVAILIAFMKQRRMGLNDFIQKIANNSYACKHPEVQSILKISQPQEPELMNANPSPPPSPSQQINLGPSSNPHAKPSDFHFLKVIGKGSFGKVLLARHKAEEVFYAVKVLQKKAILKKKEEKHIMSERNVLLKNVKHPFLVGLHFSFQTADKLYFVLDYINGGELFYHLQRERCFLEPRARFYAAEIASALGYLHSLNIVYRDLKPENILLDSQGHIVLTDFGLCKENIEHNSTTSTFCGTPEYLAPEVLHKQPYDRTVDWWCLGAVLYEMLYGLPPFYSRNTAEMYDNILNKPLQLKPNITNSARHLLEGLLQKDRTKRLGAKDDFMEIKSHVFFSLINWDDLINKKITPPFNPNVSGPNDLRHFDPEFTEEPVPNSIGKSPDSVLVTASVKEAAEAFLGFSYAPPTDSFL
Kind of experiment: Inhibition of SGK1 (unknown origin) at 10 uM relative to control. The gist of the method:
as §3

The target of experiment [13] is T2, MAP kinase-activated protein kinase 5 (Homo sapiens) (UniProt Q8IW41).
T2 sequence (whole entry): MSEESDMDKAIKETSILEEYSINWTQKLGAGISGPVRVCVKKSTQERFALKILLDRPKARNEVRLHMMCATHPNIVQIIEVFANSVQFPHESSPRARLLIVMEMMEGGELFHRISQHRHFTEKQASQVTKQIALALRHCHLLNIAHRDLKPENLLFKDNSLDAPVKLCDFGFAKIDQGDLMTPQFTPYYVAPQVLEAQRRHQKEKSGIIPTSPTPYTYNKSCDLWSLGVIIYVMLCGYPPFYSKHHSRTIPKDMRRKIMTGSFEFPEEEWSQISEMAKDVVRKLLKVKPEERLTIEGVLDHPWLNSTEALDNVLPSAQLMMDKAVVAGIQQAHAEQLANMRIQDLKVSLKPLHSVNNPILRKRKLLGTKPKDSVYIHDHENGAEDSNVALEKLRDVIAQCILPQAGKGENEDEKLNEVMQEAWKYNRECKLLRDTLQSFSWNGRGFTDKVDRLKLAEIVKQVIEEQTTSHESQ
The experiment can be described thus: Inhibition of PRAK (unknown origin) at 10 uM relative to control. The gist of the method:
as §2

Experiment [14] has as its target Ribosomal protein S6 kinase alpha-3 (Homo sapiens) (UniProt P51812). Kind of experiment: Inhibition of RSK2 (unknown origin) at 10 uM relative to control. The essentials:
as §3

The target in experiment [15] is AMP-activated protein kinase, AMPK (Homo sapiens) (UniProt P54646+O43741+P54619+Q9UGJ0+Q9Y478+Q13131+Q9UGI9). The experiment can be described thus: Inhibition of AMPK (unknown origin) at 10 uM relative to control. The format is protein-complex assay. The gist of the method:
as §1

Experiment [16] is filed under the species Homo sapiens. Kind of experiment: Inhibition of VEGFR (unknown origin) at 10 uM relative to control. The essentials:
as §3

Experiment [17] is filed under the species Homo sapiens. The experiment can be described thus: Inhibition of PKA (unknown origin) at 10 uM relative to control. The gist of the method: as §2
Experiment [18] concerns the target Glycogen synthase kinase-3 beta (Homo sapiens) (UniProt P49841). Kind of experiment: Inhibition of GSK3b (unknown origin) at 10 uM relative to control. The essentials:
as §1

In experiment [19] the target is CDK2/Cyclin A2 (Homo sapiens) (UniProt P24941+P20248). The experiment can be described thus: Inhibition of CDK2/cyclinA (unknown origin) at 10 uM relative to control. The experiment is classed as protein-complex assay. The gist of the method: as §1
In experiment [20] the target is Maternal embryonic leucine zipper kinase (Homo sapiens) (UniProt Q14680). Kind of experiment: Inhibition of MELK (unknown origin) at 10 uM relative to control. The gist of the method:
as §2

Experiment [21] deals with Serine/threonine-protein kinase N2 (Homo sapiens) (UniProt Q16513). The experiment can be described thus: Inhibition of PRK2 (unknown origin) at 10 uM relative to control. The gist of the method:
as §2

Sequence of Ribosomal protein S6 kinase alpha-1 (Homo sapiens) (Q15418 whole entry): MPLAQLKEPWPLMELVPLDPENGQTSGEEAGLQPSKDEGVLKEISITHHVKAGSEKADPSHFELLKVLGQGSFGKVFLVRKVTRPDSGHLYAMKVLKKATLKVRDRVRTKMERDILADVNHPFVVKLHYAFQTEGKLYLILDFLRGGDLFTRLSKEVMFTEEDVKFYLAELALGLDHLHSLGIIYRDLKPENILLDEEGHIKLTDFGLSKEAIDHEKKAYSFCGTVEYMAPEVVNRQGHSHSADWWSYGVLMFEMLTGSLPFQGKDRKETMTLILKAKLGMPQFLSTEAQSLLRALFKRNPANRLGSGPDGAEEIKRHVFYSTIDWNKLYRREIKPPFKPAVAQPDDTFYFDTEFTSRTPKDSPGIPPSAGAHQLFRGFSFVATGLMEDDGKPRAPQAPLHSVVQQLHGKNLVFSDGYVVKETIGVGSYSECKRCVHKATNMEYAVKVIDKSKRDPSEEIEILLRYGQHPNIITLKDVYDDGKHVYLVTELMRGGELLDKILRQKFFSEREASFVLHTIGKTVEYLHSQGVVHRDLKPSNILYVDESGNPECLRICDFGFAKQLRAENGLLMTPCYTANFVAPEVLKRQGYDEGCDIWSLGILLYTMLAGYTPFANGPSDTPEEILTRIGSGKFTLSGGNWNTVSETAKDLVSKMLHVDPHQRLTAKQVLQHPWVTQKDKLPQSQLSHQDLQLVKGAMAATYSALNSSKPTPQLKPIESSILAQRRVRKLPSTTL
Sequence of Fibroblast growth factor receptor 1 (Homo sapiens) (P11362 22-822 limits assumed): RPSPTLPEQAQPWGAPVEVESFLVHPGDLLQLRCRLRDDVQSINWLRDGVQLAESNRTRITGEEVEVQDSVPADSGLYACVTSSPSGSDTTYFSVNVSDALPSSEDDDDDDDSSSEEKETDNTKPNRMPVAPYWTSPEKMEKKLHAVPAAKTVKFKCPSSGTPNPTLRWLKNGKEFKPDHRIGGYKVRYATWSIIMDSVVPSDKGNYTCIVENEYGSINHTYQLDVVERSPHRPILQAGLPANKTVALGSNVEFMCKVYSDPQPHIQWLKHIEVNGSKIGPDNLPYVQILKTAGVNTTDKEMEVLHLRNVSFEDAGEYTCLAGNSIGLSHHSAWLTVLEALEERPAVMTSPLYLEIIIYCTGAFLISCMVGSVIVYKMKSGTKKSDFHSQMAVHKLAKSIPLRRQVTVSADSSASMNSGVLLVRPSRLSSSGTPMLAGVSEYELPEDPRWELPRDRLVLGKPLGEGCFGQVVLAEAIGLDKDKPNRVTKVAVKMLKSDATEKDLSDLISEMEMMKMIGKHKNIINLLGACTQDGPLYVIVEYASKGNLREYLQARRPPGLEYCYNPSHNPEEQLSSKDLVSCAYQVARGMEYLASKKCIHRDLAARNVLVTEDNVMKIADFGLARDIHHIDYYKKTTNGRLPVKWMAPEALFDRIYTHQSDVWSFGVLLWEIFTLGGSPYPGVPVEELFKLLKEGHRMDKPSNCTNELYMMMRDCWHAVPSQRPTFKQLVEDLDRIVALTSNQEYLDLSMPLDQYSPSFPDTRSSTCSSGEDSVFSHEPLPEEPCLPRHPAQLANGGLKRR
Sequence of Calcium/calmodulin-dependent protein kinase kinase 2 (Homo sapiens) (Q96RR4 2-588 limits assumed): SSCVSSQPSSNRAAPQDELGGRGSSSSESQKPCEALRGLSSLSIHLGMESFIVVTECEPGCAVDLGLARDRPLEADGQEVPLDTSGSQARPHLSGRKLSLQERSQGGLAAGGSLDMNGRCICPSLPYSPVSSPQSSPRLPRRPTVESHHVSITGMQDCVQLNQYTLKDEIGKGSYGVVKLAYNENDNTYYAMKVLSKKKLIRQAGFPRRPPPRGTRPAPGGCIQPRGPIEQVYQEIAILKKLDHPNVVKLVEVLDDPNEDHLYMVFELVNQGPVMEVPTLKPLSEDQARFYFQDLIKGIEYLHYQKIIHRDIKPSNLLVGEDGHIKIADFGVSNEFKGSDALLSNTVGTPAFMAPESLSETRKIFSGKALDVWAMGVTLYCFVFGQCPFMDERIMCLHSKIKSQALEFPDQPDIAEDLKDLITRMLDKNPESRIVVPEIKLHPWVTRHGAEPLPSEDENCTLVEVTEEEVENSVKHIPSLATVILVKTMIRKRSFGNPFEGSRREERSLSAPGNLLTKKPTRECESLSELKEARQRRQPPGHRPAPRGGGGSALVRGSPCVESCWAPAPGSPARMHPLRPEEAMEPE
Sequence of SRSF protein kinase 1 (Homo sapiens) (Q96SB4 whole entry): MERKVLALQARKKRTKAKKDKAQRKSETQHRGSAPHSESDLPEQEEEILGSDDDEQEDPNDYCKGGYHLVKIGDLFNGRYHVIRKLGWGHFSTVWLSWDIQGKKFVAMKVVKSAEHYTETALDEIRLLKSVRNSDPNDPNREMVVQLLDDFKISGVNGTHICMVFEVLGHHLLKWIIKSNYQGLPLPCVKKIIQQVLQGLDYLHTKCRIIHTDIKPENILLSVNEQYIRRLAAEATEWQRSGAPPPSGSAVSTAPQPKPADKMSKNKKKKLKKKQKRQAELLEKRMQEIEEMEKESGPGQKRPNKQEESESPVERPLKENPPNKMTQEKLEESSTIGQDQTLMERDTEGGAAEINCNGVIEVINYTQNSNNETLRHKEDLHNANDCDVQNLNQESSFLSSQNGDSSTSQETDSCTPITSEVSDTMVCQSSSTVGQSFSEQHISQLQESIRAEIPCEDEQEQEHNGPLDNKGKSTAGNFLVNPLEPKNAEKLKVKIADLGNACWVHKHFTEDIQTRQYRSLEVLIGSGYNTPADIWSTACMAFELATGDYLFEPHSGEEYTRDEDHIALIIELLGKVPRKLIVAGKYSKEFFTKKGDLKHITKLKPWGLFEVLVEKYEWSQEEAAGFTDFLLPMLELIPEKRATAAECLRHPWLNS
Sequence of Ribosomal protein S6 kinase alpha-3 (Homo sapiens) (P51812 whole entry): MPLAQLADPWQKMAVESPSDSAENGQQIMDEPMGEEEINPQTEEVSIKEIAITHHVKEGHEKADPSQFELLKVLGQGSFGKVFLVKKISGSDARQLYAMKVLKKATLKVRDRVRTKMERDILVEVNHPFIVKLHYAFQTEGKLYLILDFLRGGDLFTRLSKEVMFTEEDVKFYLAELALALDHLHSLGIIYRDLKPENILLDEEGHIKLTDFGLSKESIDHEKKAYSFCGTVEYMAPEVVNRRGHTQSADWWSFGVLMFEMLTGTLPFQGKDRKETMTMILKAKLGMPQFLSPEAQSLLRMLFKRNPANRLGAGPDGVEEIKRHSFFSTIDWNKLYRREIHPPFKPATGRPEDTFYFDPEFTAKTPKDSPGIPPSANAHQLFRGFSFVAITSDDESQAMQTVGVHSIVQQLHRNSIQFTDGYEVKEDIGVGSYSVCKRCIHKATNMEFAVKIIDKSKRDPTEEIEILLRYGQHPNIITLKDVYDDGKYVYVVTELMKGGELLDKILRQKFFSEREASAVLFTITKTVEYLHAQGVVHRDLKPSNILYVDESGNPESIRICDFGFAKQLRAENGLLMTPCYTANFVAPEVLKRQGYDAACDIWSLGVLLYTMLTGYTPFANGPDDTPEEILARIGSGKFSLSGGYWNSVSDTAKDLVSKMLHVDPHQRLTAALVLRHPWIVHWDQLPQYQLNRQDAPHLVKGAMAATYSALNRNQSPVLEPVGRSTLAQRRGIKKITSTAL
Sequence of Serine/threonine-protein kinase N2 (Homo sapiens) (Q16513 whole entry, looked up): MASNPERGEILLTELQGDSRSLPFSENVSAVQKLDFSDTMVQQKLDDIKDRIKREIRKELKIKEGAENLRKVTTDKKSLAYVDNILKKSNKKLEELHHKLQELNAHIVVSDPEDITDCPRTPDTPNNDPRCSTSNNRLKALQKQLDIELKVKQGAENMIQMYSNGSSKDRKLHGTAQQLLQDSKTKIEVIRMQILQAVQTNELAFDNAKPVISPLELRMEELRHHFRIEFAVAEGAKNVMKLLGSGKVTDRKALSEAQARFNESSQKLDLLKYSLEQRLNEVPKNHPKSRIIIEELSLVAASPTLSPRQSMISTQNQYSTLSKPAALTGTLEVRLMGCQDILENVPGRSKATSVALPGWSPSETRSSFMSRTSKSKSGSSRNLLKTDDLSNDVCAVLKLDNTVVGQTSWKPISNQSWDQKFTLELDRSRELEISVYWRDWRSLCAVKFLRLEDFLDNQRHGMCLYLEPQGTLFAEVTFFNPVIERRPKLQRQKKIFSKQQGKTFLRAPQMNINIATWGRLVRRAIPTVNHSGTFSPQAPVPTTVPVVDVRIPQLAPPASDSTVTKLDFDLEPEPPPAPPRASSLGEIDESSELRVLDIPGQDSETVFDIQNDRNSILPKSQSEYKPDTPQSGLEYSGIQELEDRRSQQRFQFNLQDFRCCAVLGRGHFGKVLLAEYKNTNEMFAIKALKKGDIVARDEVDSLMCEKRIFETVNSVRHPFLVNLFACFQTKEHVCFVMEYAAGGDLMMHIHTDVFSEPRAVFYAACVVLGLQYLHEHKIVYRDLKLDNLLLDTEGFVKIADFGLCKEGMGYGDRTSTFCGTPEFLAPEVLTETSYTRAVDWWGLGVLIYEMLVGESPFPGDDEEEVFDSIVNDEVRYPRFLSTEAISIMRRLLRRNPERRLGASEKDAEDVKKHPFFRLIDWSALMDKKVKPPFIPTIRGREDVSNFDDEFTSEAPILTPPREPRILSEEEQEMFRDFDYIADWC
Sequence of Glycogen synthase kinase-3 beta (Homo sapiens) (P49841 whole entry, looked up): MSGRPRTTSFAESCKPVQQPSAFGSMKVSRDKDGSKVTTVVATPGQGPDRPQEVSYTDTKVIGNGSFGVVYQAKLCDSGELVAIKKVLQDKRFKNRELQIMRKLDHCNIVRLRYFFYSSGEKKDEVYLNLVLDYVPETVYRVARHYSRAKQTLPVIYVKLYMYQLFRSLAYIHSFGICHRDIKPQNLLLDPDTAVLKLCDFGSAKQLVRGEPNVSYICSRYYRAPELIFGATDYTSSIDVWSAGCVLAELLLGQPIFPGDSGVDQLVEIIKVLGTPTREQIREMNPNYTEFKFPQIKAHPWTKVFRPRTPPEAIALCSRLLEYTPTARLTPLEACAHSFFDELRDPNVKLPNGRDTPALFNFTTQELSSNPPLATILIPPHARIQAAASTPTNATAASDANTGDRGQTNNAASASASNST

In general, IC50 refers to the point on the concentration scale where inhibition reaches its midpoint. For `c1cc(-c2n[nH]c3ccnc(OC4CCOCC4)c23)cc(N2CCOCC2)n1`, the IC50 in experiment [1] came out at 12 nM.

The inhibition is the percentage by which the read-out fell short of the control. Take `Cc1n[nH]c2ccnc(OC3CCCCC3)c12`: the inhibition was determined as 72% in experiment [2]; 12% in experiment [3]; 46% in experiment [4]; 53% in [5]; 84% in [6]; 96% in [7]. For the same compound, the inhibition in experiment [8] turned out to be 4%; in experiment [9] it was 78%; in experiment [10], 20%; in experiment [11], 84%; in [12], 73%; in experiment [13] it was 7%. In addition, the inhibition was found to be 73% in experiment [14]; 82% in [15]; 76% in the experiment listed under Homo sapiens [16]; 93% in the experiment filed under Homo sapiens [17]; 73% in experiment [18]; 86% in experiment [19]. Besides, the inhibition came out at 95% in experiment [20] and 92% in [21]. In addition, the 50% inhibitory concentration (IC50) in [1] was determined as 67 nM.

On to `Cc1n[nH]c2ccnc(NC3CCCCC3)c12`, for which the inhibition in [2] came to 46%; in experiment [3] it was 0%; in experiment [4], 34%; in experiment [5], 34%; in experiment [6], 59%; in [7], 57%. For the same compound, the inhibition in experiment [8] was 13%; in experiment [9], 28%; in experiment [10] it was 10%; in experiment [11], 69%; in experiment [12] it was 41%; in experiment [13] it was 3%. The inhibition came out at 51% in experiment [14]; 29% in experiment [15]; 43% in the experiment listed under Homo sapiens [16]; 49% in the experiment listed under Homo sapiens [17]; 23% in [18]; 86% in [19]. The inhibition in experiment [20] was 91%; in experiment [21], 63%. The half-inhibitory concentration (IC50) in [1] came out at 390 nM.

As for `Cc1n[nH]c2ccnc(Nc3ccccc3F)c12`, the inhibition in experiment [2] came to 36%; in experiment [3] it was 18%; in experiment [4], 46%; in [5], 72%; in experiment [6], 61%; in experiment [7], 57%. Besides, the inhibition in experiment [8] is 12%; in experiment [9] it was 36%; in experiment [10], 17%; in experiment [11], 66%; in experiment [12], 69%; in experiment [13] it was 11%. Besides, the inhibition in experiment [14] was found to be 38%; in experiment [15] it was 56%; in the experiment filed under Homo sapiens [16], 67%; in the experiment listed under Homo sapiens [17], 9%; in experiment [18], 53%; in [19], 79%. The inhibition in experiment [20] stood at 83%; in experiment [21] it was 50%. Besides, the IC50 in experiment [1] came out at 150 nM.

Regarding `CC(C)n1cc(-c2n[nH]c3ccnc(OC4CCOCC4)c23)cn1`, the IC50 in [1] came out at 11 nM.

`Cc1n[nH]c2ccnc(Nc3ccc4ncsc4c3)c12`: the IC50 in experiment [1] lay within 130 to 380 nM. Further, the inhibition in experiment [4] came to 36%; in experiment [6] it was 84%; in [9] it was 19%; in [10] it was 0%; in [13], 10%; in [14], 73%. In experiment [19], this compound showed an inhibition of 78%.

Values taken from ChEMBL document CHEMBL4330096, “Discovery of potent and selective 5-azaindazole inhibitors of leucine-rich repeat kinase 2 (LRRK2) - Part 1” (Bioorg Med Chem Lett, 2019).
